The values that follow come from ChEMBL document CHEMBL2380221, “Discovery of novel STAT3 small molecule inhibitors via in silico site-directed fragment-based drug design” (J Med Chem, 2013).

The source made the active and inactive calls. No cut-off for these calls is given here.

Assay [1] has as its system U2OS. Put plainly: Cytotoxicity against human U2OS cells assessed as cell viability by MTT assay. The format is functional, cell-based. A digest of the protocol: (§1)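 RD2, RH30 and U2OS sarcoma cells were seeded at 3000 cells/well and incubated 24 h at 37 °C. Compounds were then added in triplicate at 0.1–10 or 0.1–20 μM in the presence of 10% FBS, from 20 mM DMSO stocks. IC50 was obtained by curve fitting.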
(In general: Formazan colour is commonly taken as a measure of viable cells.)

The nature of assay [2]: Cytotoxicity against human U373 cells assessed as cell viability after 72 hrs by MTT assay. The class given is functional, cell-based, U-373MG ATCC. To be noted: U373 MG.
The nature of assay [3]: Cytotoxicity against human U87 cells assessed as cell viability after 72 hrs by MTT assay. The format is functional, cell-based, U-87MG ATCC. The conditions noted are these: U-87 MG.
The test system of assay [4] is PANC-1. Put plainly: Cytotoxicity against human PANC1 cells assessed as cell viability after 72 hrs by MTT assay. The class given is functional, cell-based. To be noted: PANC-1, 72 h.
For assay [5], the system named is SK-BR-3. Put plainly: Cytotoxicity against human SKBR3 cells assessed as cell viability after 72 hrs by MTT assay. The class given is functional, cell-based. To be noted: SK-BR-3, 72 h.
For assay [6], the system named is MDA-MB-231. Put plainly: Cytotoxicity against human MDA-MB-231 cells assessed as cell viability after 72 hrs by MTT assay. The format is functional, cell-based. The conditions noted are these: MDA-MB-231, 72 h.
Assay [7] concerns the target Signal transducer and activator of transcription 3 (Homo sapiens) (UniProt P40763). The assay can be described thus: Inhibition of IL6-induced STAT3 Y705 phosphorylation in human MCF7 cells at 0.5 to 2.5 uM incubated for 5 hrs prior to IL6 induction measured after 30 mins by Western blot analysis. The format is cell-based. A digest of the protocol:
(§2)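 MCF-7 cells, which lack persistent P-STAT3, were allowed to adhere overnight and then serum-starved overnight. They were left untreated or pretreated with compound or DMSO for 5 h, then stimulated with IL-6 at 25 ng/mL. Cells were harvested 30 min later and probed for P-STAT3 (Tyr705) and STAT3 by Western blot using RIPA lysates and ECL.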
On the technique in general: In western blotting, separated proteins are transferred to a membrane and probed.

The test system of assay [8] is SJRH30. Put plainly: Effect on total STAT3 expression in human Rh30 cells at 0.5 to 2.5 uM after 16 hrs by Western blot analysis. The format is functional, cell-based. A digest of the protocol: (§3)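 RH30 cells at 60–80% confluence in 10% FBS were treated with compound or DMSO for 16 h. Whole-cell extracts were made in cold RIPA buffer with protease and phosphatase inhibitor cocktails. Extracts were run on SDS-PAGE and transferred to PVDF. Blots were probed for P-STAT3 (Tyr705) and total STAT3 with primary antibody 1:1,000 and HRP secondary 1:10000, then detected by ECL.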

The target in assay [9] is Signal transducer and activator of transcription 3 (Homo sapiens) (UniProt P40763). The assay can be described thus: Inhibition of constitutive STAT3 Y705 phosphorylation in human Rh30 cells after 16 hrs by Western blot analysis. The class given is cell-based. In a few lines: as §3
Assay [10] can be described thus: Cytotoxicity against human RD2 cells assessed as cell viability by MTT assay. The format is functional, cell-based. A digest of the protocol:
as §1

Assay [11] in a line: Cytotoxicity against human Rh30 cells assessed as cell viability by MTT assay. The class given is functional, cell-based. To be noted: SJRH30. In a few lines:
as §1

Assay [12] concerns MDA-MB-231. Put plainly: Antitumor activity against human MDA-MB-231 cells xenografted in Harlan athymic nude mouse assessed as decrease in tumor size at 5 mg/kg, ip measured for 21 days. The class given is functional, organism-based. More on the design: dose 5 mg/kg. In a few lines:
(§4)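 Female athymic nude mice, 6 weeks old, received 5 × 10^6 MDA-MB-231 cells subcutaneously in the flank. After tumors developed, they were split into two groups of eight tumors each: DMSO vehicle control, or 5 mg/kg IP. The drug was formulated in Cremaphor, DMSO and 5% dextrose. Tumor L and W were measured by caliper every other day. Volume = 0.5236 × L × W2. Treatment lasted 21 days.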
Background: In xenograft studies the graft and the host belong to different species.

Assay [13] addresses T1, Signal transducer and activator of transcription 1-alpha/beta (Homo sapiens) (UniProt P42224).
T1 sequence (whole entry): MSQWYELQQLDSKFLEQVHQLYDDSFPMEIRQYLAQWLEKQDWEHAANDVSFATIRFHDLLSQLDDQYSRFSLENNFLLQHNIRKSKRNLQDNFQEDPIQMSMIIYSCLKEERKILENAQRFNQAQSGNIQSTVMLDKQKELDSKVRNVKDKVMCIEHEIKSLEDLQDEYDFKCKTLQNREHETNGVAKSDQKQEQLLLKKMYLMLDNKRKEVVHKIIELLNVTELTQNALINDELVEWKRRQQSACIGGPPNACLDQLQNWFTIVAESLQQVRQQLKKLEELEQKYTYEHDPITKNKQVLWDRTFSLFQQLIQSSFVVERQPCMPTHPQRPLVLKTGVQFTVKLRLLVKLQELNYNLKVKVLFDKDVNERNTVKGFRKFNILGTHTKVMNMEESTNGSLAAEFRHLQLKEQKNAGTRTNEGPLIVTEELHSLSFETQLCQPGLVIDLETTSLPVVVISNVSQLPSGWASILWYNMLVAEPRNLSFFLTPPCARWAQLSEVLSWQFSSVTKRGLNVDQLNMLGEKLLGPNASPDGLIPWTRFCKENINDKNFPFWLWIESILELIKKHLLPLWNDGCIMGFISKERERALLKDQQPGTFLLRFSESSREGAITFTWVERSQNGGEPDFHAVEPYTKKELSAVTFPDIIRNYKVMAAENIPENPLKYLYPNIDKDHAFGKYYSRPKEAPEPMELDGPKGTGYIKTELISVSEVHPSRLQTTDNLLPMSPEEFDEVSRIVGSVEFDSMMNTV
Put plainly: Inhibition of IFN-gamma-induced STAT1 Y701 phosphorylation in human DAOY cells at 1 to 5 uM incubated for 2 hrs prior to IFN-gamma induction measured after 30 mins by Western blot analysis. The class given is cell-based. A digest of the protocol:
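DAOY cells were serum-starved overnight and left untreated or treated with 1–5 μM compound or DMSO for 2 h. They were then stimulated with IFN-γ at 50 ng/mL and harvested 30 min later. STAT1 phosphorylation was analyzed by Western blot from RIPA lysates, with ECL detection.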

For assay [14], the target named is Signal transducer and activator of transcription 3 (Homo sapiens) (UniProt P40763). Put plainly: Inhibition of IL6-induced STAT3 Y705 phosphorylation in human DAOY cells at 1 to 5 uM incubated for 2 hrs prior to IL6 induction measured after 30 mins by Western blot analysis. The format is cell-based. In a few lines: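 DAOY medulloblastoma cells were allowed to adhere, then serum-starved overnight. They were left untreated or pretreated with 1–5 μM compound or DMSO for 2 h, then stimulated with IL-6. Cells were harvested 30 min after stimulation. P-STAT3 (Tyr705) and STAT3 were detected by Western blot from RIPA lysates, with ECL detection.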

The target is the same in assay [15]. Put plainly: Inhibition of IL6-induced STAT3 Y705 phosphorylation in human MCF7 cells at 0.25 to 1 uM incubated for 5 hrs prior to IL6 induction measured after 30 mins by Western blot analysis. The class given is cell-based. In a few lines:
as §2

Assay [16] shares this target. Put plainly: Inhibition of constitutive STAT3 Y705 phosphorylation in human EW8 cells assessed as appearance of cleaved caspase 3 at 0.5 to 1 uM after 8 hrs by Western blot analysis. The class given is cell-based. In a few lines:
(§5)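 EW8 Ewing's sarcoma cells were treated with 0.5–1 μM compound or DMSO for 8 h, in 10% FBS at 60–80% confluence. Whole-cell RIPA lysates were analyzed by SDS-PAGE and PVDF Western blot, with primary antibody 1:1,000, HRP secondary 1:10000 and ECL detection. Blots were probed for P-STAT3, total STAT3, phosphorylated ERK1/2 and cleaved caspase 3.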

The target in assay [17] is Mitogen-activated protein kinase; ERK1/ERK2 (Homo sapiens) (UniProt P27361+P28482). Put plainly: Inhibition of ERK1/2 phosphorylation in human EW8 cells at 0.5 to 1 uM after 8 hrs by Western blot analysis. The class given is cell-based. A digest of the protocol:
as §5

Assay [18] deals with MDA-MB-231. Put plainly: Antitumor activity against human MDA-MB-231 cells xenografted in Harlan athymic nude mouse assessed as tumor growth inhibition at 5 mg/kg, ip measured for 21 days. The format is functional, organism-based. Details: dose 5 mg/kg. In a few lines: as §4
Assay [19] relates to EW8. Put plainly: Effect on total STAT3 expression in human EW8 cells at 0.5 to 1 uM after 8 hrs by Western blot analysis. The format is functional, cell-based. In a few lines: as §5
In assay [20] the test system is SJRH30. Put plainly: Effect on total STAT3 expression in human Rh30 cells at 0.25 to 1 uM after 16 hrs by Western blot analysis. The format is functional, cell-based. A digest of the protocol: as §3
For assay [21], the target named is Signal transducer and activator of transcription 3 (Homo sapiens) (UniProt P40763). The assay can be described thus: Inhibition of constitutive STAT3 Y705 phosphorylation in human EW8 cells after 8 hrs by Western blot analysis. The format is cell-based. In a few lines:
as §5

In general, IC50 refers to the concentration that gives 50% inhibition.

Sequence of Signal transducer and activator of transcription 3 (Homo sapiens) (P40763 whole entry): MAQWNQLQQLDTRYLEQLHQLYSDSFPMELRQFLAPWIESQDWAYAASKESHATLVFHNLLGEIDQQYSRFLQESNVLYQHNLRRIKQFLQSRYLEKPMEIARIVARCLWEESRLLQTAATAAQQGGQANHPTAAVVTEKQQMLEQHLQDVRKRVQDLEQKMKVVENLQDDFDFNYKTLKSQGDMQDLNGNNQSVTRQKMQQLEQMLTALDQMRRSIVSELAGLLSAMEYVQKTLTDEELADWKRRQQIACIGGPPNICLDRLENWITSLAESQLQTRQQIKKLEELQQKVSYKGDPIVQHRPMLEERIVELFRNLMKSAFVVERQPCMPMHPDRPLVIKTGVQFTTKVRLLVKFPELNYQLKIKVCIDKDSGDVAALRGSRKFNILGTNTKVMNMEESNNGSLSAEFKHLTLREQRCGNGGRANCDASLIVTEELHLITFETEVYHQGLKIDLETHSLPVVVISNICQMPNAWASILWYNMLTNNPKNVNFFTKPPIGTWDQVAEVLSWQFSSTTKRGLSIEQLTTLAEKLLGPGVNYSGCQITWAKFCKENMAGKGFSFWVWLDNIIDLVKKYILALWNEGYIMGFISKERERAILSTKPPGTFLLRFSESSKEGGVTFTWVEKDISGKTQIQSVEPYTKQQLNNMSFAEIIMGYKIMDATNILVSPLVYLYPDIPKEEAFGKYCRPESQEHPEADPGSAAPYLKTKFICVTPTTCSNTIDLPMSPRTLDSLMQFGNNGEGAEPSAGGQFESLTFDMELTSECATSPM
Sequence of Mitogen-activated protein kinase; ERK1/ERK2 (Homo sapiens) (P27361 whole entry, looked up): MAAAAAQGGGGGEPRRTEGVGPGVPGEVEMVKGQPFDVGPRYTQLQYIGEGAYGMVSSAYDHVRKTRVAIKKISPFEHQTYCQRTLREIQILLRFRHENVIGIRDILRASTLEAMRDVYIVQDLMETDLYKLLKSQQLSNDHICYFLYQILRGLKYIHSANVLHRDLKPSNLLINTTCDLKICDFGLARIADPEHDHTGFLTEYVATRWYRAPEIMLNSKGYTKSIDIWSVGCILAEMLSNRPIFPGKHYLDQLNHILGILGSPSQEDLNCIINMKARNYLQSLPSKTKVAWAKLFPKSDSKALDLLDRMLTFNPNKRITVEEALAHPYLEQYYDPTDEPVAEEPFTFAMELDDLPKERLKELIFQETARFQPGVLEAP
Sequence of Mitogen-activated protein kinase; ERK1/ERK2 (Homo sapiens) (P28482 whole entry, looked up): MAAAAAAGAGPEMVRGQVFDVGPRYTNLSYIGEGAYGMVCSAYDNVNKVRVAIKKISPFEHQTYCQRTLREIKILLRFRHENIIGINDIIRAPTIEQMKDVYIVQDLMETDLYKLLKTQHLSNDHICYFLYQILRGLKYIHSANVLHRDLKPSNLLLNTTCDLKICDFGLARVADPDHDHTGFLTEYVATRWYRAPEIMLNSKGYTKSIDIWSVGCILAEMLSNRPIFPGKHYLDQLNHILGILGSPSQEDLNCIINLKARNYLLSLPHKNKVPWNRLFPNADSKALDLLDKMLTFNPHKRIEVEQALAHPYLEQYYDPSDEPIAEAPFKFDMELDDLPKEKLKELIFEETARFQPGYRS

In the case of `O=C1C(Nc2ccc3ccccc3c2)=CC2=NS(=O)(=O)c3cccc1c32`, the IC50 in assay [1] was 2.5 µM.
Still for that read-out and setting: in the case of `NS(=O)(=O)c1cccc2c1C(=O)C=C(Nc1ccccc1)C2=O` it was above 5 µM.
For the compound `NS(=O)(=O)c1cccc2c1C(=O)c1cccc(O)c1C2=O`, the 50% inhibitory concentration (IC50) in [2], in assay [3], in [4], in [5] and in [6] was 0.16 µM each time.
As for `O=C1C(Nc2ccc([N+](=O)[O-])cc2Cl)=CC2=NS(=O)(=O)c3cccc1c32`, in assay [7], the inhibition entry is “Active”. In assay [8], the result was inactive. Further, in [9], the inhibition result is “Dose-dependent effect”. In addition, the 50% inhibitory concentration (IC50) in assay [10] turned out to be 2.56 µM; in assay [11], 1.14 µM; in [1] it was 1.39 µM.
In the case of `O=C1C(Nc2ccccc2)=CC2=NS(=O)(=O)c3cccc1c32`, in assay [1], the IC50 is 5 µM.
For the compound `NS(=O)(=O)c1cccc2c1C(=O)C=C(Nc1cccnc1)C2=O`, the outcome in assay [12] was Active. Besides, the inhibition result in [13] and in assay [17] was “inactive” each time. In addition, the inhibition result in [14], in [15] and in assay [16] was “Active” in each case. The TGI result in assay [18] was “Active”. Moreover, the outcome in assay [19] and in [20] was inactive. Also, the inhibition result in assay [21] and in assay [9] was “Dose-dependent effect” in each case. The IC50 in assay [10] turned out to be 1.39 µM; in assay [11], 0.55 µM; in assay [1] it was 0.5 µM.
